ChEMBL document CHEMBL1146768, “Orally active factor Xa inhibitors: 4,5,6,7-tetrahydrothiazolo[5,4-c]pyridine derivatives” (Bioorg Med Chem Lett, 2004)

Legend:
Coagulation factor X = Coagulation factor X (Homo sapiens, UniProt P00742); assay: In vitro inhibitory activity against human Coagulation factor X
Homo sapiens = organism: Homo sapiens; assay: Anti-coagulant activity in human plasma were evaluated with the plasma clotting time doubling concentration; type: functional, cell-free
Prothrombin = Prothrombin (Homo sapiens, UniProt P00734); assay: In vitro inhibitory activity against human thrombin
Rattus norvegicus [1] = assay: Ex vivo anti-fXa activity at 1 hr after oral administration of 30 mg/kg to rats perorally; type: functional
Outline: (§1)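 Male Wistar rats, fasted overnight, dosed by stomach tube with compound in 0.5% (w/v) methylcellulose; controls got vehicle alone. Blood drawn into trisodium citrate under halothane anaesthesia at set times, and platelet-poor plasma prepared.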

Rattus norvegicus [2] = assay: Ex vivo anti-fXa activity at 6 hr after oral administration of 30 mg/kg to rats perorally; type: functional; outline: as §1
Rattus norvegicus [3] = assay: Ex vivo anti-coagulant activity at 6 hr after oral administration of 30 mg/kg to rats perorally; type: functional
Rattus norvegicus [4] = assay: Ex vivo anti-coagulant activity at 1 hr after oral administration of 30 mg/kg to rats perorally; type: functional
Rattus norvegicus [5] = assay: Ex vivo anti-fXa activity at 3 hr after oral administration of 30 mg/kg to rats perorally; type: functional; outline: as §1
Rattus norvegicus [6] = assay: Ex vivo anti-coagulant activity at 3 hr after oral administration of 30 mg/kg to rats perorally; type: functional

Chain of Coagulation factor X (P00742 41-179 limits assumed): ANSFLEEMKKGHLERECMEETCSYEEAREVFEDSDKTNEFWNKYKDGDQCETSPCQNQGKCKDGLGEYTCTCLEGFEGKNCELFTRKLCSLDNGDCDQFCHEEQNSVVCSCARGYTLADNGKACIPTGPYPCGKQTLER
Chain of Coagulation factor X (P00742 235-488 limits assumed): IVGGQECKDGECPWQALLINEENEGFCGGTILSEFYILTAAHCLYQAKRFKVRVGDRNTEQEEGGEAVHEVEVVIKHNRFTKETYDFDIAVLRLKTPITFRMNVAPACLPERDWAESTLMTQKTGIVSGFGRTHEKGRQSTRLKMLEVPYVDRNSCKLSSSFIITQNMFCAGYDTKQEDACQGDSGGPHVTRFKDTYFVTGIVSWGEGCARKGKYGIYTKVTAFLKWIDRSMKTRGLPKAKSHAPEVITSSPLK

Row | IC50 (Coagulation factor X) | IC50 (Prothrombin) | SMILES | Concentration (Homo sapiens) | Anti-fXa activity (Rattus norvegicus [1]) | Anti-fXa activity (Rattus norvegicus [2]) | Prolongation effect (Rattus norvegicus [3]) | Prolongation effect (Rattus norvegicus [4]) | Anti-fXa activity (Rattus norvegicus [5]) | Prolongation effect (Rattus norvegicus [6])
1 | 23 nM | 880 nM | CN1CCc2nc(C(=O)N3CCN(S(=O)(=O)c4ccc5cc(Cl)ccc5c4)CC3C(=O)NCC(N)=O)sc2C1 (stereo not given) | 3.8 µM | – | – | – | – | – | –
2 | 45 nM | 820 nM | CC(C)NC(=O)C1CN(S(=O)(=O)c2ccc3cc(Cl)ccc3c2)CCN1C(=O)c1nc2c(s1)CN(C)CC2 (stereo not given) | 8.8 µM | – | – | – | – | – | –
3 | 27 nM | 1350 nM | CNC(=O)C1CN(S(=O)(=O)c2ccc3cc(Cl)ccc3c2)CCN1C(=O)c1nc2c(s1)CN(C)CC2 (stereo not given) | 3 µM | 89.5% | 23.5% | 1.04 | 1.35 | 73.7% | 1.14
4 | – | 1000 nM | CN1CCc2nc(C(=O)N3CCN(S(=O)(=O)c4ccc5cc(Cl)ccc5c4)CC3C(N)=O)sc2C1 (stereo not given) | 4.4 µM | 67.4% | 24.7% | 1.05 | 1.13 | 55.8% | 1.09
5 | 130 nM | 6000 nM | CN1CCc2nc(C(=O)N3CCN(S(=O)(=O)c4ccc5cc(Cl)ccc5c4)CC3C(=O)N(C)C)sc2C1 (stereo not given) | 7 µM | – | – | – | – | – | –

The remaining lines, values behind:

Row | SMILES | IC50 (Coagulation factor X) | IC50 (Prothrombin) | Concentration (Homo sapiens) | Anti-fXa activity (Rattus norvegicus [1]) | Anti-fXa activity (Rattus norvegicus [2]) | Prolongation effect (Rattus norvegicus [3]) | Prolongation effect (Rattus norvegicus [4]) | Anti-fXa activity (Rattus norvegicus [5]) | Prolongation effect (Rattus norvegicus [6])
6 | CN1CCc2nc(C(=O)N3CCN(S(=O)(=O)c4ccc5cc(Cl)ccc5c4)CC3)sc2C1 | 22 nM | 560 nM | 6 µM | – | – | – | – | – | –
7 | CN1CCc2nc(C(=O)N3CCN(S(=O)(=O)c4ccc5cc(Cl)ccc5c4)CC3C(=O)NCc3ccccc3)sc2C1 (stereo not given) | 640 nM | 1300 nM | – | – | – | – | – | – | –
8 | O=C(c1nc2c(s1)CNCC2)N1CCN(S(=O)(=O)c2ccc3cc(Cl)ccc3c2)CC1 | 60 nM | 2900 nM | 11.2 µM | – | – | – | – | – | –
9 | C[N+]1(C)CCc2nc(C(=O)N3CCN(S(=O)(=O)c4ccc5cc(Cl)ccc5c4)CC3)sc2C1 | 7.8 nM | 3200 nM | 0.8 µM | – | – | – | – | – | –
10 | CN1CCc2nc(C(=O)N3CCN(S(=O)(=O)c4ccc5cc(Cl)ccc5c4)CC3C(=O)NCC(=O)N3CCOCC3)sc2C1 (stereo not given) | 25 nM | 1000 nM | 2.1 µM | – | – | – | – | – | –
